Results published in article PMC10959575 (Journal of the American Society for Mass Spectrometry, 2023).
Each block holds one compound with its values, some of them ahead of it.

Legend:
α-syn [1] = biological target: T1, α-syn (Homo sapiens, UniProt P37840); experiment: Native MS of α-syn/Cu2+/CLR01 solution, 1:1:3 molar ratio; type: binding
In short: (§1)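 Protein at 10–30 μM in 20 mM ammonium acetate, with ligand added to 10–50 μM. Electrosprayed at 1–2 kV on a 15T FT-ICR (capillary exit 100 V, deflector 200 V, funnel 90 V, skimmer 50 V). Spectra deconvolved. Percent binding calculated from intensities of unbound and ligand-bound peaks.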

[2] = biological target: α-syn/Cu^2+/CLR01 complex (Homo sapiens, UniProt P37840); experiment: ECD top-down FT-ICR MS of the α-syn/Cu2+/CLR01 complex; type: binding
In short: (§2)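 ESI on a 15T FT-ICR instrument: spray 1–2 kV, capillary exit 100 V, deflector plate 200 V, funnel 90 V, skimmer 50 V. Complex ions isolated with a 5–20 m/z notch, then fragmented by ECD (bias 1 V, pulse 10–50 ms). Product spectra deconvoluted with S/N limit 2. c- and z-ions assigned at 5 ppm error, with ligand and metals as unlocalized modifications.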

α-syn/ Cu^2+ complex = α-syn/ Cu^2+ complex (Homo sapiens, UniProt P37840); experiment: IM-MS of the α-syn/Cu2+ complex with and without CLR01; conditions: 9+ charge state
In short: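 Copper-bound α-syn in 20 mM ammonium acetate, analysed with test compound at 1:3 molar ratio and without it. Mobility measured by quadrupole-IM-TOF: spray 1–2 kV, sampling cone 10–20 V, source offset 20 V. Data for each charge state extracted over the [M+nH]ⁿ⁺ peak.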

[3] = biological target: α-syn/Mn^2+/CLR01 complex (Homo sapiens, UniProt P37840); experiment: ECD top-down FT-ICR MS of the α-syn/Mn2+/CLR01 complex; type: binding
In short: as §2

α-syn [4] = biological target: T1, α-syn; experiment: IM-MS of α-syn with Mn2+ and CLR01
In short: (§3)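 IM-MS on a quadrupole-IM-time-of-flight instrument: spray 1–2 kV, sampling cone 10–20 V, source offset 20 V. Spectra taken over the full m/z range, with each charge state extracted over its [M+nH]ⁿ⁺ peak. Ligand at 5x molar concentration for wild-type protein; metal-bound protein with ligand at a 1:3 molar ratio.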

α-syn [5] = biological target: T1, α-syn; experiment: Native MS of α-syn/Mn2+/CLR01 solution, 1:5:3 molar ratio; type: binding
In short: as §1

A30P α-syn [6] = biological target: T2, A30P α-syn (Homo sapiens, UniProt P37840, A30P); experiment: Native MS of A30P α-syn with CLR01; type: binding; conditions: native solution conditions
In short: as §1

A30P α-syn [7] = biological target: T2, A30P α-syn; experiment: IM-MS of A30P α-syn/CLR01 complexes; conditions: 8+ and 9+ charge states
In short: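 WT and A30P α-syn (10–30 μM) in 20 mM ammonium acetate, with test compound at 5x molar excess. Read on a quadrupole-IM-TOF instrument: spray 1–2 kV, sampling cone 10–20 V, source offset 20 V. IM spectra taken over the full m/z range. Per-charge-state data extracted over the [M+nH]ⁿ⁺ peak.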

A30P α-syn [8] = biological target: T2, A30P α-syn; experiment: ECD top-down FT-ICR MS, binding site location on A30P α-syn; conditions: A30P α-syn with 2 CLR01 molecules bound
In short: (§4)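 Protein (10–30 μM) in 20 mM ammonium acetate with test compound at 10–50 μM. Native ESI on a 15T FT-ICR: spray 1–2 kV, capillary exit 100 V, deflector 200 V, funnel 90 V, skimmer 50 V. Complexes isolated with 5–20 m/z notch, then ECD (bias 1 V, pulse 10–50 ms). Fragments deconvoluted at S/N 2. c/z ions assigned at 5 ppm error, with ligand as unlocalized modification.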

WT α-syn [9] = biological target: T3, WT α-syn (Homo sapiens, UniProt P37840); experiment: IM-MS of WT α-syn with CLR01
In short: as §3

acetylated α-syn = acetylated α-syn (Homo sapiens, UniProt P37840); experiment: IM-MS of acetylated α-syn with CLR01; conditions: 9+ charge state
In short: (§5)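 Acetylated (made as previously described) or phosphorylated α-syn in 20 mM ammonium acetate, mixed 1:1 molar with test compound. Ion mobility–MS run on a quadrupole-IM-TOF: spray 1–2 kV, sampling cone 10–20 V, source offset 20 V. Mobiligrams extracted per charge state over the [M+nH]ⁿ⁺ peak.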

WT α-syn [10] = biological target: T3, WT α-syn; experiment: Native MS of WT α-syn with CLR01; type: binding
In short: as §1

phosphorylated α-syn = phosphorylated α-syn (Homo sapiens, UniProt P37840); experiment: IM-MS of phosphorylated α-syn with CLR01; conditions: 9+ charge state
In short: as §5

[11] = biological target: wild type α-syn, acetylated α-syn, and phosphorylated α-syn (Homo sapiens, UniProt P37840); experiment: Native MS of equimolar proteoform mixture with equimolar CLR01; type: binding; conditions: equimolar ratio of CLR01
In short: as §1

tau protein = conditions: IM-MS; cited from earlier work
wildtype α-syn = wildtype α-syn (Homo sapiens, UniProt P37840); experiment: ECD top-down FT-ICR MS, binding site location on WT α-syn; conditions: 13+ charge state, α-syn bound with 2 CLR01 molecules
In short: as §4

α-syn [12] = biological target: T1, α-syn; conditions: IM-MS; cited from earlier work

α-syn bound by Cu2+ (α-syn [1]; 0 CLR01 molecules bound): 65%
number of copper binding events (α-syn [1]; 1:1:3 α-syn:Cu2+:CLR01): 1
Cu2+ binding location [2]: N-terminus
Compound: [Cu+2] [Cu^2+]
ion mobiligram of Cu2+ bound α-syn versus WT form (α-syn/ Cu^2+ complex; no CLR01): early arriving ensembles significantly more abundant

Mn2+ binding location [3]: acidic C-terminal region
structural effect of Mn2+ binding (α-syn [4]; Mn2+ alone): only slightly compacts
number of Mn2+ binding events observed (α-syn [5]; 1:5:3 α-syn:Mn2+:CLR01): up to 5
α-syn bound by Mn2+ (α-syn [5]; CLR01 not bound to the protein): 86%
Compound: [Mn+2] [Mn^2+]

number of CLR01 binding events observed (A30P α-syn [6]): up to 5
total CLR01 bound to the protein (A30P α-syn [6]): 74%
number of CLR01 molecules bound simultaneously with Cu2+ (α-syn [1]; 1:1:3 α-syn:Cu2+:CLR01): Up to 3
α-syn bound by Cu2+ (α-syn [1]; 3 CLR01 molecules bound): 57%
structural effect when CLR01 and Mn2+ both bind (α-syn [4]; CLR01 and Mn2+ bound): the structure of α-syn is compacted
change of ion mobiligram on CLR01 binding (WT α-syn [9]; higher charge states such as 12+): do not show significant shifts
CLR01 in solution bound to the protein (WT α-syn [10]; CLR01 at 5x molar concentration): 63%
number of CLR01 binding events observed (WT α-syn [10]; CLR01 at 5x molar concentration, deconvolved mass spectrum): up to 5
Kd values for the fourth and fifth binding sites (WT α-syn [10]; WT α-syn titrated with CLR01, thought to bind nonspecifically): did not converge well
number of CLR01 binding events observed (α-syn [5]; 1:5:3 α-syn:Mn2+:CLR01): ≤ 4
α-syn bound by Mn2+ (α-syn [5]; 1 CLR01 molecule bound): 89%
α-syn bound by Mn2+ (α-syn [5]; 2 CLR01 molecules bound): 92%
number of CLR01 molecules that bind each proteoform [11]: up to 2
Compound: CLR01
change of ion mobiligram on CLR01 binding (A30P α-syn [7]): early arriving ensembles increase in abundance
CLR01 binding location (A30P α-syn [8]): K10 and K12 with a possible additional site of binding at K21
change of ion mobiligram on CLR01 binding (WT α-syn [9]; 9+ charge state, 1 CLR01 molecule bound): increase in abundance of the early arriving ensemble
change of ion mobiligram on CLR01 binding (acetylated α-syn): increase in the abundance of early arriving ensembles
change of ion mobiligram on CLR01 binding (α-syn/ Cu^2+ complex; α-syn/Cu2+ complex): further increases the abundance of the early arriving conformers
change of ion mobiligram on CLR01 binding (phosphorylated α-syn): further increase in abundance of the early arriving ensembles
structural effect of binding on tau protein (tau protein): compacts the structure of tau protein
binding location of the second CLR01 molecule (wildtype α-syn): K12 with a secondary binding location at K21

Compound: epigallocatechin-3-gallate [EGCG]
structural effect of binding on α-syn (α-syn [12]): promotes compaction of α-syn structure
